7 molecules from ChEMBL document CHEMBL1135467 (J Med Chem, 2002) can be followed below.

Broadly, the Ki is the equilibrium dissociation constant of an inhibitor or competing ligand from its target. As a reminder, the IC50 is the concentration at which inhibition is half-maximal.

Test [1] addresses T1, Mu-type opioid receptor (Rattus norvegicus, UniProt P33535). In words: Binding affinity towards Opioid receptor mu 1 by displacing [3H]DAMGO in rat brain membranes. The class given is cell membranes. The essentials:
(§1)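 Rat brain minus cerebellum homogenised in 0.32 M sucrose/10 mM Tris-HCl and spun. The pellet was preincubated 1 h to strip endogenous opioids. GF/B filtration, scintillation counting.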

Test [2] deals with T1, Mu-type opioid receptor. Kind of test: Inhibitory activity against [3H]DAMGO binding to Opioid receptor mu 1 in rat brain membranes. The class given is cell membranes. In a few lines:
as §1

Test [3] is described as follows: Potency for inhibition of forskolin-stimulated cyclic AMP accumulation in SH-SY5Y cells. Particulars: Homo sapiens. The class given is functional, cell-based. In a few lines: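 SH-SY5Y cells at 85-100% confluence in 24-well plates, in serum-free F12/DMEM with 0.5 mM IBMX, protease inhibitors and DADLE δ-blocker, 10 min at 37 °C. Then 10 µM forskolin plus ligand over a concentration range, 15 min at 37 °C. Ethanol extraction, cAMP measured by commercial kit. Triplicate wells averaged, IC50 fitted.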

T1 sequence (P33535 whole entry): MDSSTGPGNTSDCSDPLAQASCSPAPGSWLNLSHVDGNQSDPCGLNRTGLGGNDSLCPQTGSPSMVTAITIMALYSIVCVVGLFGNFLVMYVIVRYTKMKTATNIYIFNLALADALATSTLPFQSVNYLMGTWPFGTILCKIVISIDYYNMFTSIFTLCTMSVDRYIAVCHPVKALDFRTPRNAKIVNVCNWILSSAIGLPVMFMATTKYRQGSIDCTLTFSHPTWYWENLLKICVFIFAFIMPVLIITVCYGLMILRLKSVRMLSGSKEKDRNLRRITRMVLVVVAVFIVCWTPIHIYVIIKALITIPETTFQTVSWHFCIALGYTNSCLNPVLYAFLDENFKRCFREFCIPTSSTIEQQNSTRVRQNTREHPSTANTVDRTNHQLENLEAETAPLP

On Mu-type opioid receptor [1], `NC(=O)[C@H](Cc1ccccc1)NC(=O)[C@H](Cc1c[nH]c2ccccc12)NC(=O)[C@@H]1CCCN1C(=O)C[C@@H](N)Cc1ccc(O)cc1` came in with an inhibitory constant (Ki) of 26 nM. On Mu-type opioid receptor [2], this molecule registered a 50% inhibitory concentration (IC50) of 990 nM.
In the case of `NC(=O)[C@H](Cc1ccccc1)NC(=O)[C@H](Cc1c[nH]c2ccccc12)NC(=O)C[C@H]1CCCN1C(=O)[C@@H](N)Cc1ccc(O)cc1`, the IC50 in test [3] came to 45 nM; on Mu-type opioid receptor [2], 79 nM. At Mu-type opioid receptor [1], the Ki was determined as 67 nM.
With `NC(=O)[C@H](Cc1ccccc1)NC(=O)[C@H](Cc1c[nH]c2ccccc12)NC(=O)C[C@@H]1CCCN1C(=O)[C@@H](N)Cc1ccc(O)cc1`, the IC50 in test [3] stood at 6.53 nM; at Mu-type opioid receptor [2], 4 nM. On Mu-type opioid receptor [1], this molecule came in with a Ki of 2.1 nM.
Take `NC(=O)C[C@H](Cc1ccccc1)NC(=O)[C@H](Cc1c[nH]c2ccccc12)NC(=O)[C@@H]1CCCN1C(=O)[C@@H](N)Cc1ccc(O)cc1`: affinity on Mu-type opioid receptor [1] was put at a Ki of 79 nM. On Mu-type opioid receptor [2], this molecule displayed an IC50 of 80.1 nM.
In the same order, the values of `NC(=O)[C@H](Cc1ccccc1)NC(=O)C[C@H](Cc1c[nH]c2ccccc12)NC(=O)[C@@H]1CCCN1C(=O)[C@@H](N)Cc1ccc(O)cc1` are 73 nM and 23.3 nM.
`C[C@@H](NC(=O)[C@@H](N)Cc1ccc(O)cc1)C(=O)NCC(=O)N(C)[C@@H](Cc1ccccc1)C(=O)NCCO` [DAMGO] gave a half-inhibitory concentration (IC50) in test [3] of 1.1 nM. This counts as single-digit nanomolar.
In test [3], `NC(=O)[C@H](Cc1ccccc1)NC(=O)[C@H](Cc1c[nH]c2ccccc12)NC(=O)[C@@H]1CCCN1C(=O)[C@@H](N)Cc1ccc(O)cc1` [ENDOMORPHIN-1] gave a half-inhibitory concentration (IC50) of 19.1 nM.
